Diaph inh CS = inhibits diaphorase or chemically oxidizes, flagging diaphorase assay artifacts; diaphorase resazurin-to-resorufin fluorescence, NADH, 16 min; bacterial (C. kluyveri) enzyme, not human; inhibition, % at 20 µM; hit rate 0.69% among 190,000;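 active = primary screen inhibition at 20 µM above a set limit, cut at about 50% in these data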;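 note: plate controls were DMSO with full reaction for no effect and wells lacking NADH for full effect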
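Detection: fluorescence of resorufin formed from resazurin, Ex 544/Em 590 nm; test system: Clostridium kluyveri diaphorase enzyme; amount: 0.14 U/mL diaphorase, enzyme working solution; times: 16-min room-temperature incubation before reading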
Cl transport mod = modulators of human KCC2 chloride dependent transport | Q9H2X9 | KCC2 cells, thallium flux FluoZin-2 fluorescence | B-score of Tl+ flux slope (higher = more flux/activation; lower = inhibition) at 10 µM | hit rate 2.2% among 190,000 | AID 1456;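 active = thallium flux slope and its plate-corrected score both differing from the plate sample mean at a set confidence after two filtering rounds, in either direction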;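 note: slope of fluorescence scaled to starting intensity during 10 to 20 s after thallium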
ROMK mod = human ROMK K+ channel modulation, primary screen. hit rate 2% among 130,000. Tet-inducible ROMK, thallium flux fluorescence; actives lie on both sides. B-score at 10 µM;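 active = signal ratio slope over the read window, or its plate-corrected B-score, at least 3 SD from the plate mean, either direction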;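 note: B-score of the F/F0 ratio slope over 7 to 12 s after thallium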
Diaph act CS = diaphorase activation or chemical reduction counter-screen; Diaphorase/resazurin coupled assay, resorufin fluorescence, 16 min; stronger effect = higher value; 1 = vehicle wells, 0 = NADH-free wells; activation factor at 20 µM; hit rate 0.005% among 190,000;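 active = diaphorase activity raised at least twofold by the compound at 20 µM; inactive = activation factor below 2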
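Test system: Clostridium kluyveri diaphorase, purified enzyme. Buffer or medium: 50 mM HEPES pH 7.4 buffer plus MgCl2 and Tween 20. Also added: 0.114 mM NADH and 0.1 mM resazurin, final amounts. Dosing: compound 20 µM once, DMSO 1%. Schedule: 16 min enzyme reaction, ambient temperature. Detection: fluorescence of resorufin, 544 nm excitation, 590 nm emission.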
L major viab = inhibitors of Leishmania major promastigote growth. Leishmania major promastigotes, resazurin fluorescence viability. inhibition, % at 10 µM. hit rate 9% among 200,000. AID 1063; in the data active = inhibition above about 50%;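 note: promastigotes grown with compound for 44 hours at 28 °C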
WT yeast gro inh = growth inhibition of WT yeast, mitochondrial fusion screen; hit rate 2.1% among 190,000; mitochondrial fusion phenotypic screen, WT strain; inhibition, % at 10 µM; in the data active = inhibition above about 58%; tested in S. cerevisiae
KCC2 sec1 = confirmation of human KCC2 transport modulators; shares compounds with Cl transport mod; HEK293-KCC2, thallium flux, FluoZin2 fluorescence; stronger effect = higher value; normalised thallium flux (F/F0 slope) at 10 µM; hit rate 15% among 3,700; AID 1713;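 active = thallium flux slope above the same plate's solvent-only control mean plus 3 SD; inconclusive = the two replicate wells disagree; inactive = no significant difference from solvent-only control wells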
KCC2 bumet counter = thallium flux despite bumetanide block in KCC2 cells, secondary assay 3; HEK293-KCC2 + bumetanide/ouabain, thallium flux FluoZin2; stronger effect = higher value; normalized thallium flux at 10 µM; AID 1714; hit rate 49% among 3,700; shares compounds with Cl transport mod;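 active = thallium entry rate above the same plate's blocked-transporter control wells by more than 3 SD; inconclusive = the two repeat wells disagree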;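 note: raw slope of fluorescence over initial fluorescence between 10 and 20 s after thallium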
KCC2 secondary2 = KCC2 (human) modulation, second secondary assay; HEK293-KCC2, thallium flux FluoZin2 fluorescence; actives lie on both sides; F/F0 rise rate, 10–20 s post-thallium; normalized thallium flux at 10 µM; AID 1715; shares compounds with Cl transport mod; hit rate 23% among 3,700;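 active = thallium flux slope more than 3 SD above or below the plate's solvent-only control mean, mostly below; inconclusive = the two repeat wells disagreed; inactive = no significant shift from solvent-only controls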;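 note: raw slope with 0.1% DMSO as baseline and bumetanide as block control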
HEK counter1 = counter-screen for KCC2 modulators: effect in parental HEK293 cells; shares compounds with Cl transport mod; thallium flux FluoZin2, ouabain; baseline-ratio fluorescence slope, 10–20 s after thallium; thallium flux rate (normalised fluorescence) at 10 µM; hit rate 46% among 3,700; AID 1716;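 active = thallium flux rate significantly above the same plate's solvent-only control wells, beyond their mean plus 3 SD; inconclusive = the two replicate wells gave conflicting results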
KCC2 ouabain = confirmation of human KCC2 modulators with ouabain; hit rate 48% among 3,700; raw Tl+ flux slope (below DMSO = inhibition, above = activation) at 10 µM; shares compounds with Cl transport mod; HEK293-KCC2, thallium flux FluoZin2 fluorescence; bidirectional: low = inhibitor, high = activator; AID 1717;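 active = thallium flux slope beyond 3 SD from same-plate DMSO control mean in most replicates, usually higher, sometimes lower; inconclusive = repeat tests gave conflicting results; inactive = no significant difference from controls in most replicates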;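 note: slope of initial-normalized fluorescence between seconds 10 and 20 after thallium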
HEK293 Tl flux2 = acts in parental HEK cells, second KCC2 counter-screen. shares compounds with Cl transport mod. HEK293 parental, thallium flux FluoZin-2 fluorescence slope. thallium flux slope at 10 µM. hit rate 33% among 3,700;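 active = thallium flux slope above the same plate's solvent-control mean plus 3 SD in both duplicate wells; inconclusive = duplicate wells that disagreed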;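 note: run without ouabain in cells lacking the KCC2 cotransporter; slope of fluorescence scaled to its starting value between 10 and 20 s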
Numbers without * were called inactive. A selection: hits, their analogues and other compounds. The true share with any hit is near 12%.

Screening O=C(CCN1CCN(Cc2ccccc2)CC1)Nc1cccc(Cl)c1 returned Diaph inh CS 15, Cl transport mod -3.8*, Diaph act CS 0.9, L major viab 89*, WT yeast gro inh -3, KCC2 sec1 0.0057, KCC2 bumet counter 0.0052, KCC2 secondary2 0.024*, HEK counter1 0.0078, KCC2 ouabain 0.014* and HEK293 Tl flux2 0.0099.
O=c1c2ccccc2c(-c2n[nH]c(=S)o2)nn1Cc1ccccc1 was read as Diaph inh CS 12, Cl transport mod -4.9*, ROMK mod 1.7, Diaph act CS 0.9, L major viab -8, WT yeast gro inh -4, KCC2 sec1 0.0088, KCC2 bumet counter 0.0057, KCC2 secondary2 inconclusive, HEK counter1 0.0068, KCC2 ouabain 0.014* and HEK293 Tl flux2 inconclusive.
For O=C(CN1CCCCCC1=O)N1CCN(S(=O)(=O)c2cccs2)CC1 the results were Diaph inh CS 6, Cl transport mod -2.8, ROMK mod 0.33, Diaph act CS 0.9, L major viab -1 and WT yeast gro inh 0.
For Cc1ncc([N+](=O)[O-])n1CC(=O)Nc1ccc2c(c1)OCO2 the results were Diaph inh CS 12, Cl transport mod 1.2, ROMK mod 0.33, Diaph act CS 0.9, L major viab 1 and WT yeast gro inh 6.
`CCOC(=O)c1sc(-c2cccc(C(F)(F)F)c2)nc1O` gave Cl transport mod 8.1*, KCC2 sec1 0.0071, KCC2 bumet counter 0.015*, KCC2 secondary2 0.03, HEK counter1 0.012*, KCC2 ouabain inconclusive and HEK293 Tl flux2 0.014*.
O=C(NCCc1ccccc1)C(=O)NCC1CCCO1 (stereo not given) was read as Diaph inh CS 12, ROMK mod -0.36, Diaph act CS 0.9, L major viab -8, WT yeast gro inh -1, KCC2 sec1 0.011, KCC2 bumet counter 0.0082*, KCC2 secondary2 0.036, HEK counter1 0.008, KCC2 ouabain 0.022 and HEK293 Tl flux2 0.012*.
CC1Cc2ccccc2N1C(=O)CO/N=C/c1ccccc1OC(F)F (stereo not given) was read as Diaph inh CS 10, Cl transport mod -5.6*, Diaph act CS 0.9, L major viab -1, WT yeast gro inh 2, KCC2 sec1 0.0062, KCC2 bumet counter inconclusive, KCC2 secondary2 0.023*, HEK counter1 inconclusive, KCC2 ouabain 0.013* and HEK293 Tl flux2 0.01.
Screening O=c1c2ccccc2nc(-c2ccc(Cl)c(Cl)c2)n1O returned Diaph inh CS 16, Cl transport mod 35*, ROMK mod 1.7, Diaph act CS 0.8, L major viab -13, WT yeast gro inh -11, KCC2 sec1 0.018*, KCC2 bumet counter 0.11*, KCC2 secondary2 inconclusive, HEK counter1 0.062*, KCC2 ouabain 0.083* and HEK293 Tl flux2 0.023*.
Screening CCc1ccc(OCCNC(=O)c2ccccc2SCc2ccc(F)cc2)cc1 returned Diaph inh CS 26, Cl transport mod -8.8*, ROMK mod -0.9, Diaph act CS 0.7, L major viab -2, WT yeast gro inh -7, KCC2 sec1 0.0082, KCC2 bumet counter 0.0065, KCC2 secondary2 0.023*, HEK counter1 0.0065, KCC2 ouabain 0.013* and HEK293 Tl flux2 0.0093.
